Experimental data reported in ChEMBL document CHEMBL4480408 (J Med Chem, 2019).

Legend:
[1] = target: GABA-A receptor; anion channel; test: Displacement of [3H]muscimol from orthosteric binding site of GABA(A) receptor in Sprague-Dawley rat cortical synaptic membranes by liquid scintillation counting
[2] = target: GHB high-affinity binding site (rat)
[3] = target: T1, GABA-A receptor; alpha-1/beta-2/gamma-2 (Homo sapiens, UniProt P14867+P18507+P47870); type: cell-based
T1 sequence (P14867 whole entry): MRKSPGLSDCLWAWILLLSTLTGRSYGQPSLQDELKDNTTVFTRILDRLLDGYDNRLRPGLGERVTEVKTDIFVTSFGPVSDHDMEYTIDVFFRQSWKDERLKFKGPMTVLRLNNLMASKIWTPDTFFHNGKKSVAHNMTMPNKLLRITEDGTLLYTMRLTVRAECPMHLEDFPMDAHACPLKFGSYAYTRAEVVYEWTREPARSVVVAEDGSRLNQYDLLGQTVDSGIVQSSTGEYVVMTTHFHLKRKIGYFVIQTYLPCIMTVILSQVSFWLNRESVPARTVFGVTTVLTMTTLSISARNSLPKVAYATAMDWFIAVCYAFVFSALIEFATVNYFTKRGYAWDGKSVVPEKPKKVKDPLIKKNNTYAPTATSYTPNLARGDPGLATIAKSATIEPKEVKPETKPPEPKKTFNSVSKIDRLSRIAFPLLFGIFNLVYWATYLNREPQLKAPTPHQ
T1 sequence (P47870 whole entry): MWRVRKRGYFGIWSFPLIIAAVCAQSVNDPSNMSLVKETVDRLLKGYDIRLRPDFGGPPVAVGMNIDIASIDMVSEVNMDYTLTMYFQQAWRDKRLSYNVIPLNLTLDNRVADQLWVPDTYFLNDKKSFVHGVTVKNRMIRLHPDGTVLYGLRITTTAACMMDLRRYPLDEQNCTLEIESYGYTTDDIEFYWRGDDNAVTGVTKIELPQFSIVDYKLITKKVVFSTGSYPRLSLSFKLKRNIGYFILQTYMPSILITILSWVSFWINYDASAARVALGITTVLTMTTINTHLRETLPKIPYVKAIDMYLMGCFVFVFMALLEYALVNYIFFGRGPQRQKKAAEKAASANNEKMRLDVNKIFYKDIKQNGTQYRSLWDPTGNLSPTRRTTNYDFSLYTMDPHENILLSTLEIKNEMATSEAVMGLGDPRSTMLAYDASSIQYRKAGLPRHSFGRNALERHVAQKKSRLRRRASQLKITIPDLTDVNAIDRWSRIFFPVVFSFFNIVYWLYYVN
T1 sequence (P18507 whole entry): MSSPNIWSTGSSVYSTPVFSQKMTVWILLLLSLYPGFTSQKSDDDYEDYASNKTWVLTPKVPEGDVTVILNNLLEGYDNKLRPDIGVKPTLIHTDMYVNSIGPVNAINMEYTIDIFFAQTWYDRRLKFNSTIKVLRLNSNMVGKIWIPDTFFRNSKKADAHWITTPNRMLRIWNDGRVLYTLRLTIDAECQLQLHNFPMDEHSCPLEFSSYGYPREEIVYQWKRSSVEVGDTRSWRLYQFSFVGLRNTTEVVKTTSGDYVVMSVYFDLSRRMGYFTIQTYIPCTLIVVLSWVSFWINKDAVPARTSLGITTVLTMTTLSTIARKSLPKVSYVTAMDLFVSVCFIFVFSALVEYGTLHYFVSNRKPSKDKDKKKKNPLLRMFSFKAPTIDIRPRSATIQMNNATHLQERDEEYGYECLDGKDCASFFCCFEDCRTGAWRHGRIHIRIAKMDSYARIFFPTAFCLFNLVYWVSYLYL

[4] = Chemical stability of the compound; type: physicochemical
[5] = Drug uptake in C57BL/6JRj mouse brain at 10 mg/kg, ip after 30 mins by LC-MS analysis; type: ADME, organism-based; conditions: read-out: Drug uptake
Method in brief: (§1)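 Mice dosed i.p. at 10 mg/kg. Compound concentrations measured in brain (ng/g) and plasma (ng/mL). Brain-to-plasma distribution ratio taken from these two concentrations.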

[6] = Plasma concentration in C57BL/6JRj mouse at 10 mg/kg, ip after 30 mins by LC-MS analysis; type: ADME, organism-based; method in brief: as §1
[7] = Ratio of drug uptake in C57BL/6JRj mouse brain to plasma at 10 mg/kg, ip after 30 mins by LC-MS analysis; type: ADME, organism-based; conditions: read-out: BPR; method in brief: as §1
[8] = Metabolic stability in mouse liver microsomes assessed as compound remaining at 20 uM preincubated for 5 mins followed by NADPH addition and measured at 0 min by UHPLC-MS/MS analysis; type: ADME, Microsome; conditions: read-out: Stability
Method in brief: (§2)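 Parent loss and parent-drug formation quantified by UHPLC-MS/MS. Percent remaining = internal-standard-corrected peak area at each time ÷ peak area at 0 min × 100. The 0-min peak area was compared with freshly prepared compound in neat buffer and MeCN. A dash at 0 min means the compound degraded during sample preparation and pre-incubation. Mean of three biological replicates.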

[9] = Metabolic stability in mouse liver microsomes assessed as compound remaining at 20 uM preincubated for 5 mins followed by NADPH addition and measured at 30 mins by UHPLC-MS/MS analysis; type: ADME, Microsome; conditions: read-out: Stability; method in brief: as §2
[10] = Metabolic stability in mouse liver microsomes assessed as compound remaining at 20 uM preincubated for 5 mins followed by NADPH addition and measured at 60 mins by UHPLC-MS/MS analysis; type: ADME, Microsome; conditions: read-out: Stability; method in brief: as §2
[11] = Metabolic stability in mouse plasma assessed as compound remaining at 10 uM preincubated for 5 mins followed by NADPH addition and measured at 0 min by UHPLC-MS/MS analysis; type: ADME, cell-free; conditions: read-out: Stability; method in brief: as §2
[12] = Metabolic stability in mouse plasma assessed as compound remaining at 10 uM preincubated for 5 mins followed by NADPH addition and measured at 60 mins by UHPLC-MS/MS analysis; type: ADME, cell-free; conditions: read-out: Stability; method in brief: as §2
[13] = Metabolic stability in mouse plasma assessed as compound remaining at 10 uM preincubated for 5 mins followed by NADPH addition and measured at 120 mins by UHPLC-MS/MS analysis; type: ADME, cell-free; conditions: read-out: Stability; method in brief: as §2
[14] = Dissociation constant, pKa of the compound; type: physicochemical
[15] = Agonist activity at GABA(B) receptor (unknown origin); parameters: species or system Homo sapiens

| Structure (SMILES) | Ki [1] | Ki [2] | also measured |
| --- | --- | --- | --- |
| On1cc(C2CCNCC2)c(-c2cccc(-c3ccccc3)c2)n1 | 0.03 µM | > 100 µM |  |
| O=C(O)CCC(O)c1ccc(OCc2ccccc2)cc1 (stereo unspecified) | > 100 µM | 0.12 µM |  |
| N=c1ccc(-c2ccc(Cl)cc2)nn1CCCC(=O)O | 0.61 µM | 11 µM | pKi [1]: 6.23; pKi [2]: 4.99 |
| N=c1ccc(-c2ccccc2)nn1CCCC(=O)O | 0.81 µM | 100 µM |  |
| N=c1ccc(-c2ccc(OCc3ccccc3)cc2)nn1CCCC(=O)O | 0.016 µM | 3.1 µM |  |
| N=c1ccc(-c2ccc(O)cc2)nn1CCCC(=O)O | 0.22 µM | 15 µM | IC50 [3]: 11 µM |
| COc1cccc(-c2ccc3nc(CC(=O)O)cn3n2)c1 | > 100 µM | 0.44 µM |  |
| COc1ccc(C2=NN3CC(CC(=O)O)N=C3C=C2)cc1 (stereo unspecified) | > 100 µM | 45 µM |  |
| CC(C)(C)C(=O)OCOC(=O)Cc1cn2nc(-c3ccc(Cl)cc3)ccc2n1 |  |  | Stability [4]: Unstable |
| CC(C)(C)OC(=O)Cc1cn2nc(-c3ccc(Cl)cc3)ccc2n1 |  |  | concentration at 0.5 h [5]: 798 ng/g; concentration at 0.5 h [6]: 212 ng/mL; Kp at 0.5 h [7]: 3.68; remaining at 0 h, 20 µM [8]: 100%; remaining at 0.5 h, 20 µM [9]: 90%; remaining at 1 h, 20 µM [10]: 98%; remaining at 0 h, 10 µM [11]: 100%; remaining at 1 h, 10 µM [12]: 51%; remaining at 2 h, 10 µM [13]: 36% |
| CCOC(=O)Cc1cn2nc(-c3ccc(Cl)cc3)ccc2n1 |  |  | Stability [4]: Unstable |
| O=C(O)Cc1cn2nc(-c3ccc(Cl)cc3)ccc2n1 | > 100 µM | 0.22 µM | concentration at 0.5 h [5]: 59 ng/g; concentration at 0.5 h [6]: 7600 ng/mL; Kp at 0.5 h [7]: 0.008; remaining at 0 h, 20 µM [8]: 100%; remaining at 0.5 h, 20 µM [9]: 105%; remaining at 1 h, 20 µM [10]: 100%; remaining at 0 h, 10 µM [11]: 100%; remaining at 1 h, 10 µM [12]: 97%; remaining at 2 h, 10 µM [13]: 99%; Stability [4]: Stable; pKa [14]: 4.5 |
| COc1ccc(-c2ccc3nc(CC(=O)O)cn3n2)cc1 | > 100 µM | 0.83 µM | pKi [2]: 6.09 |
| COc1cccc(C2=NN3CC(CC(=O)O)N=C3C=C2)c1 (stereo unspecified) | > 100 µM | > 100 µM |  |
| O=C(O)Cc1cn2ccccc2n1 | > 100 µM | 72 µM |  |
| O=C(O)CC1CN2N=C(c3ccc(Cl)cc3)C=CC2=N1 (stereo unspecified) | > 100 µM | 146 µM | pKa [14]: 9.7 |

| Structure (SMILES) | Ki [1] | Ki [2] | also measured |
| --- | --- | --- | --- |
| N=c1ccc(-c2ccc([N+](=O)[O-])cc2)nn1CCCC(=O)O | 0.75 µM | 14 µM | IC50 [3]: 30 µM |
| O=C(O)CC1CN2N=C(c3cccc(Cl)c3)C=CC2=N1 (stereo unspecified) | > 100 µM | > 100 µM |  |
| O=C(O)Cc1cn2ncccc2n1 | > 100 µM | 9.9 µM |  |
| CC(=O)OCOC(=O)Cc1cn2nc(-c3ccc(Cl)cc3)ccc2n1 |  |  | Stability [4]: Unstable |
| N=c1ccc(-c2cccc(N)c2)nn1CCCC(=O)O | 1.1 µM | 30 µM | IC50 [3]: 30 µM |
| O=C(O)Cc1cn2nc(-c3cccc(Cl)c3)ccc2n1 | > 100 µM | 0.23 µM |  |
| O=C(O)Cc1cn2nc(-c3ccc(Cl)c(Cl)c3)ccc2n1 | > 100 µM | 0.19 µM | pKi [2]: 6.77 |
| O=C(O)Cc1cn2nc(-c3ccc(OCc4ccccc4)cc3)ccc2n1 | > 100 µM | 2.2 µM |  |
| N=c1ccc(-c2cccc(Cl)c2)nn1CCCC(=O)O | 0.039 µM | 21 µM | pKi [2]: 4.66 |
| N=c1ccc(-c2cccc([N+](=O)[O-])c2)nn1CCCC(=O)O | 0.078 µM | 13 µM | IC50 [3]: 4.4 µM |
| O=C(O)CC1CN2N=C(c3ccccc3)C=CC2=N1 (stereo unspecified) | > 100 µM | 427 µM | pKi [2]: 3.41 |
| N=c1ccc(-c2cccc(OCc3ccccc3)c2)nn1CCCC(=O)O | 0.87 µM | 4.2 µM | pKi [1]: 6.07; pKi [2]: 5.39 |
| N=c1ccc(-c2cccc(O)c2)nn1CCCC(=O)O | 0.13 µM | 16 µM | IC50 [3]: 3.9 µM |
| O=C(O)Cc1cn2nc(-c3cccc(OCc4ccccc4)c3)ccc2n1 | > 100 µM | 0.51 µM | pKi [2]: 6.33 |
| O=C(O)CCCO [OXYBATE] |  |  | EC50 [15]: 5000 µM |
